Assay results gathered from unrelated publications.
Each line is one published result; the experiments were not run side by side.
Target: Rho-associated protein kinase 2 (ROCK2, Homo sapiens, UniProt O75116)

C#Cc1cnc(Nc2ccnc(CO)c2)nc1Nc1ccccc1S(C)(=O)=NC#N (stereo not drawn) — remaining signal (cell-free assay; 1 µM): 49%
C#Cc1cc(-c2cc(Nc3nc(N[C@@H](C)c4ccc(F)cn4)ncc3Cl)n[nH]2)ccc1C=O — inhibition (enzyme activity; inhibitor; 0.2 µM): 5.91%
C=CC(=O)N1CCC[C@@H](n2nc(-c3ccc(Oc4ccccc4)cc3)c3c(N)ncnc32)C1 — inhibition (enzyme activity; inhibitor; 1 µM): 0%
C[C@H]1CC[C@H](n2c3cnccc3c3cnc(Nc4ccc5c(n4)CCN(C(=O)CO)C5)nc32)CC1 — remaining signal (cell-free assay; 1 µM): 95%
Cc1cc(O)c(-c2ccc([C@@H](C)CN(C)C)cc2)c2c1[nH]c(=O)c1sccc12 — inhibition (enzyme activity; inhibitor; 0.1 µM): 14.6%
CC#CC(=O)N1CCC[C@H]1c1nc(-c2ccc(C(=O)Nc3ccccn3)cc2)c2c(N)nccn12 — inhibition (enzyme activity; inhibitor; 1 µM): 29%
N#Cc1ccc(NC(=O)Nc2ccccc2)cc1 — remaining binding (cell-free assay; competition with immobilised ligand; 25 µM): 63%
CN1CCN(C(=O)c2ccc(NC(=O)Nc3ccc(N(C)c4ccnc(Nc5ccc(CS(C)(=O)=O)cc5)n4)cc3)cc2)CC1 — remaining binding (binding; 1 µM): 1.5%
CCCCC(=O)Nc1ccc(-c2ccc3ncn(CCC)c(=O)c3c2)cn1 — remaining binding (binding; competition with immobilised ligand; 0.5 µM): 100%
